Assay results collected from several papers.
Target: Rhodopsin kinase GRK7 (GRK7, Homo sapiens, UniProt Q8WTQ7)
Residues used in one study (Q8WTQ7 1-553): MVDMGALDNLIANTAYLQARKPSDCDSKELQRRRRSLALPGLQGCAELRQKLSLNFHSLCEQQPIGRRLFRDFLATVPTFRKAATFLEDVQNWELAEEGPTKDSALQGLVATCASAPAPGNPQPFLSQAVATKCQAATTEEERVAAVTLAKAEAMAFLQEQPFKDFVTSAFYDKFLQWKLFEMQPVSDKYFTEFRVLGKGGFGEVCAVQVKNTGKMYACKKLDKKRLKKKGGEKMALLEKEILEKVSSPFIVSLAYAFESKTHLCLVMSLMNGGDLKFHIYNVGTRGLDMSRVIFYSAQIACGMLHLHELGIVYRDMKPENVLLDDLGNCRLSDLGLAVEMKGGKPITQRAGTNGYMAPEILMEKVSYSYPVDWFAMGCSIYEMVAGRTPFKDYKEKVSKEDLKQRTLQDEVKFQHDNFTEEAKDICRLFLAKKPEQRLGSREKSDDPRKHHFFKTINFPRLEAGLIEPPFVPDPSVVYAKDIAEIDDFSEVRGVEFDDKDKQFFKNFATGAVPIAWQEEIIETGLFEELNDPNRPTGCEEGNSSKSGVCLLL

Compound	observed	technique	concentration	remaining binding
COc1cc(-c2cn(C3CCc4c(F)cccc4N(CC(F)(F)F)C3=O)nn2)ccc1-n1cnc(C)c1 (stereo not shown)	cell-free assay	competition with immobilised ligand	1 µM	100%
O=C(NCC1CCOCC1)c1n[nH]cc1NC(=O)c1c(F)cccc1F	binding	competition with immobilised ligand	1 µM	89%
Cc1cnc(Nc2ccc(C(=O)N3CCC(N4CCCC4)CC3)cc2)nc1-c1cc2ccccc2s1	binding	competition with immobilised ligand	1 µM	29%
c1cnn2ncc(-c3ccnc(N4CCC45COC5)n3)c2c1	binding		1 µM	66%
O=C(NCCCN1CCOCC1)c1ccc(Nc2nccc(-c3cc4ccccc4s3)n2)cc1	binding	competition with immobilised ligand	1 µM	100%
CC1CCCN1c1nccc(-c2cnn3ncccc23)n1 (stereo not shown)	binding		1 µM	100%
CCCOc1ccc([C@@H]2[C@@H](C(=O)O)[C@H](c3ccc4c(c3)OCO4)CN2CC(=O)Nc2c(CC)cccc2CC)cc1	cell-free assay	competition with immobilised ligand	1 µM	99%
Cc1cnn2ncc(-c3ccnc(N(C)C)n3)c2c1	binding		1 µM	84%
CNC(=O)[C@@H]1CC[C@@H](n2c(-c3ccc4cnccc4c3)nc3ccc(C(=O)NCc4cccc(C(N)=O)c4)cc32)C1	binding	competition with immobilised ligand	1 µM	100%
COc1ncc2cc3ccccc3nc2c1C#N	cell-free assay	competition with immobilised ligand	5 µM	100%
O=S(=O)(NC1CCC(c2cc(F)ccc2F)(S(=O)(=O)c2ccc(Cl)cc2)CC1)C(F)(F)F (stereo not shown)	cell-free assay	competition with immobilised ligand	1 µM	100%
Nc1ncc2c(n1)-c1c([nH]c3ccc(C#CC4CC4)cc13)CCCC2	binding	competition with immobilised ligand	1 µM	93%
COc1ccnn2ncc(-c3ccnc(N(C)C)n3)c12	binding		1 µM	94%
O=C(c1ccc(Nc2ncc(Cl)c(-c3ccc(Cl)s3)n2)cc1)N1CCC(N2CCCC2)CC1	binding	competition with immobilised ligand	1 µM	84%
CCC(=O)N[C@@H]1CC[C@H](C(=O)N(C)c2ccc(-c3nc4ccccc4o3)cc2)C1	cell-free assay	competition with immobilised ligand	1 µM	93%
C[C@H]1CCN(c2nccc(-c3cnn4ncccc34)n2)C1	binding		1 µM	78%
O=C(Nc1cccnn1)N1CC(C/C=C/c2cncc(Oc3ccc(C(F)(F)F)cn3)n2)C1	cell-free assay	competition with immobilised ligand	1 µM	85%
CN(CCCC(F)(F)F)c1nccc(-c2cnn3ncccc23)n1	binding		1 µM	93%
COc1cc(-c2cn(C3CCc4ccccc4N(CC(F)(F)F)C3=O)nn2)ccc1-n1ccc(C)n1 (stereo not shown)	cell-free assay	competition with immobilised ligand	1 µM	87%
FC(F)(F)Oc1cccc(-c2cnc3ccc(-c4ccncc4)nn23)c1	cell-free assay	competition with immobilised ligand	5 µM	24%
N[C@@H]1CCN(c2nccc(-c3cnn4ncccc34)n2)C1	binding		1 µM	100%
FC(F)(F)c1ccc2c(c1)nc(-c1cccnc1)n2C1CC1	cell-free assay	competition with immobilised ligand	1 µM	81%
